Experimental data from ChEMBL document CHEMBL4011584, “Overcoming drug resistance by cell-penetrating peptide-mediated delivery of a doxorubicin dimer with high DNA-binding affinity” (Eur J Med Chem, 2017).
pEC50, pIC50, pKd: −log10 of the molar value. Calls of active or inactive are those of the source. The rule behind the calls is not given here.

Columns and labels:
[1] = (§1) Drug level treated with (S,S,R,S,S,S,E)-N,N'-((6S,9S,12S,15S,18S,21S,24S,27S)-30-acetamido-1-amino-6-carbamoyl-9,12,15,18,21,24,27-heptakis(3-guanidinopropyl)-1-imino-8,11,14,17,20,23,26,29,37-nonaoxo-32,33-dithia-2,7,10,13,16,19,22,25,28,36-decaazadotetracontane-38,42-diyl)bis(2-((E)-1-((2S,4S)-4-((2R,4S,5S,6S)-4-amino-5-hydroxy-6-methyltetrahydro-2H-pyran-2-yloxy)-2,5,12-trihydroxy-7-methoxy-6,11-dioxo-1,2,3,4,6,11-hexahydrotetracen-2-yl)-2-hydroxyethylideneaminooxy)acetamide)decaacetate at 1 mM in presence of glutathione at 3 hrs post dose by MALDI-TOF-mass spectroscopic analysis
Method in brief: (§2)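 Conjugate at 1 mM in DPBS pH 7.4 with 10 mM glutathione (tenfold excess), 37°C, shaking at 300 rpm. Disulfide reduction followed by HPLC at 480 nm over 24 h. Cleavage products identified by MALDI-TOF MS.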

[2] = Antiproliferative activity against human adriamycin-resistant Kelly cells after 72 hrs by CellTiter-Glo luminescent cell viability assay; format: functional, cell-based
Method in brief: (§3)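 1×10^3 cells/well, allowed to attach 24 h, then exposed 72 h to 0.05-20 µM drug. Viability by ATP luminescence (CellTiter-Glo) relative to untreated controls with medium correction. IC50 read from log-concentration survival curves, independent triplicates. Kelly-WT and doxorubicin-selected Kelly-ADR (tenfold resistant) cultured in RPMI1640 with 10 % FCS, 2 mM glutamine and pen/strep at 37°C, 5 % CO2.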

MCF7 = experiment: Antiproliferative activity against human MCF7 cells after 72 hrs by CellTiter-Glo luminescent cell viability assay; format: functional, cell-based; details: MCF7, 72 h
[3] = Antiproliferative activity against human Kelly cells after 72 hrs by CellTiter-Glo luminescent cell viability assay; format: functional, cell-based; method in brief: as §3
[4] = as §1, with “after 24” for “at 3”, “hrs” for “hrs post dose”; method in brief: as §2
[5] = Drug uptake in nucleus of human Kelly cells at 10 uM after 72 hrs by fluorescence confocal microscopic method; format: ADME
Method in brief: (§4)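 Live Kelly-WT or Kelly-ADR cells (1×10^4/well) exposed to 10 µM drug for 24 or 72 h at 37°C, 5 % CO2. Imaged by confocal laser scanning microscopy with a 63× water objective. Red signal is anthracycline-associated fluorescence.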

[6] = Drug uptake in cytosol of adriamycin-resistant human Kelly cells at 10 uM after 72 hrs by fluorescence confocal microscopic method; format: ADME; method in brief: as §4
[7] = Drug uptake in human adriamycin-resistant Kelly cells at 10 uM after 24 hrs by fluorescence confocal microscopic method; format: ADME, cell-based; method in brief: as §4
[8] = Drug uptake in human Kelly cells at 10 uM after 72 hrs by fluorescence confocal microscopic method; format: ADME, cell-based; method in brief: as §4
[9] = Drug uptake in nucleus of adriamycin-resistant human Kelly cells at 10 uM after 72 hrs by fluorescence confocal microscopic method; format: ADME; method in brief: as §4
[10] = Drug uptake in nucleus of human adriamycin-resistant Kelly cells at 10 uM after 24 hrs by fluorescence confocal microscopic method; format: ADME; method in brief: as §4
[11] = Drug uptake in human Kelly cells at 10 uM after 24 hrs by fluorescence confocal microscopic method; format: ADME, cell-based; method in brief: as §4
[12] = Binding affinity to Cy5-labelled-12 base pair double stranded DNA (unknown origin) measured under infrared laser light by microscale thermophoresis
Method in brief: (§5)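 Microscale thermophoresis: 50 nM Cy5-labeled DNA titrated with ligand in 50 mM Tris pH 6.5, 15 mM NaCl, 10 mM MgCl2, 0.05 % Tween 20. IR laser at 10 % intensity, starting from room temperature. Fluorescence signals fitted assuming 1:1 binding to give Ka/EC50.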

[13] = Binding affinity to Cy5-labelled-36 base pair double stranded DNA (unknown origin) measured under infrared laser light by microscale thermophoresis; method in brief: as §5
[14] = Potency index, ratio of doxorubicin Ka to compound Ka for binding affinity to Cy5-labelled-36 base pair double stranded DNA (unknown origin)
[15] = Potency index, ratio of doxorubicin EC50 to compound EC50 for binding affinity to Cy5-labelled-36 base pair double stranded DNA (unknown origin)
[16] = Drug uptake in cytosol of human Kelly cells at 10 uM after 72 hrs by fluorescence confocal microscopic method; format: ADME; method in brief: as §4
[17] = Drug uptake in adriamycin-resistant human Kelly cell membranes at 10 uM after 72 hrs by fluorescence confocal microscopic method; format: ADME; method in brief: as §4
[18] = Potency index, ratio of doxorubicin IC50 to compound IC50 for human adriamycin-resistant Kelly cells; format: functional
[19] = Drug uptake in human Kelly cell membrane at 10 uM after 24 hrs by fluorescence confocal microscopic method; format: ADME, cell-based; method in brief: as §4
[20] = Drug uptake in nucleus of human Kelly cells at 10 uM after 72 hrs by DRAQ5-staining based fluorescence confocal microscopic method; format: ADME
Method in brief: (§6)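 Kelly-WT or Kelly-ADR cells exposed 72 h to 10 µM drug. Nuclei counterstained with 5 µM DRAQ5 for 5 min before live confocal imaging at 37°C, 5 % CO2. Nuclear localization scored by overlay (colocalization) with the DRAQ5 signal.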

[21] = Drug uptake in nucleus of human adriamycin-resistant Kelly cells at 10 uM after 72 hrs by DRAQ5-staining based fluorescence confocal microscopic method; format: ADME; method in brief: as §6
[22] = Stability of the compound at pH 5 assessed as doxorubicin formation; format: physicochemical; details: buffer
[23] = as §1, with “1 min” for “3 hrs”; method in brief: as §2

With `COc1cccc2c1C(=O)c1c(O)c3c(c(O)c1C2=O)C[C@@](O)(/C(CO)=N/OCC(=O)NCCCC[C@H](NC(=O)CO/N=C(\CO)[C@]1(O)Cc2c(O)c4c(c(O)c2[C@@H](O[C@H]2C[C@H](N)[C@H](O)[C@H](C)O2)C1)C(=O)c1c(OC)cccc1C4=O)C(=O)NCCSSC[C@H](NC(=O)CC[C@@H](N)C(=O)O)C(=O)NCC(=O)O)C[C@@H]3O[C@H]1C[C@H](N)[C@H](O)[C@H](C)O1` the Drug metabolism [1] was “Metabolite detected”.
`CC(=O)N[C@@H](CS)C(=O)N[C@@H](CCCNC(=N)N)C(=O)N[C@@H](CCCNC(=N)N)C(=O)N[C@@H](CCCNC(=N)N)C(=O)N[C@@H](CCCNC(=N)N)C(=O)N[C@@H](CCCNC(=N)N)C(=O)N[C@@H](CCCNC(=N)N)C(=O)N[C@@H](CCCNC(=N)N)C(=O)N[C@@H](CCCNC(=N)N)C(N)=O` showed a pIC50 [2] of at most 4.00, a pIC50 (MCF7) of at most 4.00 and a pIC50 [3] of at most 4.00.
With `COc1cccc2c1C(=O)c1c(O)c3c(c(O)c1C2=O)C[C@@](O)(/C(CO)=N/OCC(=O)NCCCC[C@H](NC(=O)CO/N=C(\CO)[C@]1(O)Cc2c(O)c4c(c(O)c2[C@@H](O[C@H]2C[C@H](N)[C@H](O)[C@H](C)O2)C1)C(=O)c1c(OC)cccc1C4=O)C(=O)NCCSSCCNC(=O)[C@H](CCCCNC(=O)CO/N=C(\CO)[C@]1(O)Cc2c(O)c4c(c(O)c2[C@@H](O[C@H]2C[C@H](N)[C@H](O)[C@H](C)O2)C1)C(=O)c1c(OC)cccc1C4=O)NC(=O)CO/N=C(\CO)[C@]1(O)Cc2c(O)c4c(c(O)c2[C@@H](O[C@H]2C[C@H](N)[C@H](O)[C@H](C)O2)C1)C(=O)c1c(OC)cccc1C4=O)C[C@@H]3O[C@H]1C[C@H](N)[C@H](O)[C@H](C)O1` the Drug metabolism [4] was “Metabolite detected”.
For `COc1cccc2c1C(=O)c1c(O)c3c(c(O)c1C2=O)C[C@@](O)(C(=O)CO)C[C@@H]3O[C@H]1C[C@H](N)[C@H](O)[C@H](C)O1` [DOXORUBICIN], the Drug uptake [5] was “Active”, the Drug uptake [6] was “Not Active” and the pIC50 [2] was 5.18. The Drug uptake [7] was “Active”, the Drug uptake [8] was “Active” and the Drug uptake [9] was “Not Active”. For the same molecule, the Drug uptake [10] was “Active”, the Drug uptake [11] was “Active” and the Activity [12] was “inactive”. For the same molecule, the pEC50 [13] was 5.94, the pKd [13] was 5.95 and the pIC50 [3] was 6.74.
With `COc1cccc2c1C(=O)c1c(O)c3c(c(O)c1C2=O)C[C@@](O)(/C(CO)=N/OCC(=O)NCCCC[C@H](NC(=O)CO/N=C(\CO)[C@]1(O)Cc2c(O)c4c(c(O)c2[C@@H](O[C@H]2C[C@H](N)[C@H](O)[C@H](C)O2)C1)C(=O)c1c(OC)cccc1C4=O)C(=O)NCCSSc1ccccn1)C[C@@H]3O[C@H]1C[C@H](N)[C@H](O)[C@H](C)O1` the pIC50 [2] was 5.13, the pIC50 (MCF7) was 5.17 and the Ratio [14] was 10. For the same molecule, the Activity [12] was “inactive”, the Ratio EC50 [15] was 10 and the pEC50 [13] was 6.82. It also gave a Ka [13] of 7.9 ×10⁶ /M, a pKd [13] of 6.90 and a pIC50 [3] of 5.75.
For `CC(=O)O.CC(=O)O.CC(=O)O.CC(=O)O.CC(=O)O.CC(=O)O.CC(=O)O.CC(=O)O.CC(=O)O.CC(=O)O.COc1cccc2c1C(=O)c1c(O)c3c(c(O)c1C2=O)C[C@@](O)(/C(CO)=N/OCC(=O)NCCCC[C@H](NC(=O)CO/N=C(\CO)[C@]1(O)Cc2c(O)c4c(c(O)c2[C@@H](O[C@H]2C[C@H](N)[C@H](O)[C@H](C)O2)C1)C(=O)c1c(OC)cccc1C4=O)C(=O)NCCSSC[C@H](NC(C)=O)C(=O)N[C@@H](CCCNC(=N)N)C(=O)N[C@@H](CCCNC(=N)N)C(=O)N[C@@H](CCCNC(=N)N)C(=O)N[C@@H](CCCNC(=N)N)C(=O)N[C@@H](CCCNC(=N)N)C(=O)N[C@@H](CCCNC(=N)N)C(=O)N[C@@H](CCCNC(=N)N)C(=O)N[C@@H](CCCNC(=N)N)C(N)=O)C[C@@H]3O[C@H]1C[C@H](N)[C@H](O)[C@H](C)O1`, the Drug uptake [16] was “Active”, the pIC50 [2] was 5.56 and the Drug uptake [7] was “Active”. For the same molecule, the Drug uptake [8] was “Active”, the Drug uptake [9] was “Active” and the Drug uptake [17] was “Active”. The “Ratio IC50” value [18] was 3, the pIC50 (MCF7) was 5.44 and the Drug uptake [19] was “Active”. The Drug uptake [20] was “Active”, the Drug uptake [11] was “Active” and the Drug uptake [21] was “Active”. The Stability [22] was “Stable” and the pIC50 [3] was 5.61.
For `COc1cccc2c1C(=O)c1c(O)c3c(c(O)c1C2=O)C[C@@](O)(/C(CO)=N/OCC(=O)NCCCC[C@H](NC(=O)CO/N=C(\CO)[C@]1(O)Cc2c(O)c4c(c(O)c2[C@@H](O[C@H]2C[C@H](N)[C@H](O)[C@H](C)O2)C1)C(=O)c1c(OC)cccc1C4=O)C(=O)NCCS)C[C@@H]3O[C@H]1C[C@H](N)[C@H](O)[C@H](C)O1`, the Drug metabolism [23] was “Metabolite detected”.
